Data on 9 molecules can be found in ChEMBL document CHEMBL1811795, “Photolabile ubiquinone analogues for identification and characterization of quinone binding sites in proteins” (Bioorg Med Chem, 2010).

Series [1] has as its system Bacillus subtilis. As to the kind of experiment: Inhibition of photo labeled detergent solubilized succinate:ubiquinone oxidoreductase activity in Bacillus subtilis measured in dark. The essentials: (§1)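 Purified Complex II (5 µM, detergent) with 10–75 µM azidoquinone in 50 mM potassium phosphate, 1 mM EDTA, pH 7.4, illuminated on ice with mid-wavelength UV at 7 cm; timed aliquots held dark on ice. SQR activity then measured within 1 h by DCPIP reduction with Q1 as acceptor.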

The subject of series [2] is Escherichia coli. As to the kind of experiment: Activity of Escherichia coli WrbA. A digest of the protocol:
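Purified E. coli WrbA in 20 mM potassium phosphate pH 7.2, room temperature, with 100 µM FMN, 200 µM NADH and 200 µM quinone; NADH oxidation followed at 340 nm; Vmax reported.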

Series [3] relates to Bacillus subtilis. As to the kind of experiment: Inhibition of Bacillus subtilis Succinate-ubiquinone oxidoreductase using Q0 as substrate. The essentials: (§2)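 Succinate:quinone reductase of purified B. subtilis Complex II, read as DCPIP reduction at 600 nm. Conditions: 20 mM succinate, 50 mM potassium phosphate pH 7.4, 1 mM KCN, 0.1 mM EDTA, room temperature, quinone starting the reaction. HQNO added at 10 µM final; percent inhibition recorded.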

In series [4] the test system is Bacillus subtilis. As to the kind of experiment: Activity of Bacillus subtilis Succinate-ubiquinone oxidoreductase. The essentials: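 Purified detergent-solubilized B. subtilis Complex II ([…]): succinate-driven DCPIP reduction followed at 600 nm, 20 mM succinate, quinone (50 mM as printed) as primary acceptor, 50 mM potassium phosphate pH 7.4 with 1 mM KCN and 0.1 mM EDTA, room temperature, started by quinone; Vmax reported.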

For series [5], the system named is Rhodobacter capsulatus. As to the kind of experiment: Activity of Rhodobacter capsulatus NADH-ubiquinone oxidoreductase. The essentials: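 R. capsulatus membranes (aerobic, dark, 32 °C growth) assayed for NADH:quinone reductase at 25 °C: 50 mM Tris–Cl pH 8, 10 mM KCl, 5 mM MgCl2, 0.2 µg/mL gramicidin A, 150 µM NADH. Quinone varied 0.2–3 Km; Michaelis–Menten fit of initial rates gives apparent Km and Vmax. NADH oxidation read at 340 nm.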

Series [6] deals with Rhodobacter capsulatus. As to the kind of experiment: Activity of Rhodobacter capsulatus NADH-ubiquinone oxidoreductase at 50 uM UV-illuminated compound. A digest of the protocol: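 R. capsulatus membranes incubated with 50 µM previously UV-illuminated azidoquinone, then NADH:O2 reductase (NADH oxidase) activity measured. Runs without additions and with the unmodified quinone were done in parallel.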

Series [7] concerns Escherichia coli. As to the kind of experiment: Inhibition of photo labeled Escherichia coli WrbA activity at 50 uM. The following applies: TDE = time-dependent effect. The essentials:
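WrbA (10 µM) with 50 µM azidoquinone in 20 mM potassium phosphate pH 7.2, on ice, under mid-wavelength UV light at 7 cm; aliquots taken over time and kept dark on ice. Activity then read within 1 h as NADH oxidation at 340 nm with 100 µM FMN, 200 µM NADH and 200 µM quinone.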

Series [8] concerns Bacillus subtilis. As to the kind of experiment: Inhibition of Bacillus subtilis Succinate-ubiquinone oxidoreductase using AzQ0 as substrate. A digest of the protocol:
as §2

Series [9] has as its system Bacillus subtilis. As to the kind of experiment: Inhibition of photo labeled detergent solubilized succinate:ubiquinone oxidoreductase activity of respiratory chain in Bacillus subtilis after 5 mins of UV-illumination. A digest of the protocol:
as §1

A short description of series [10]: Photo stability of the compound assessed as decomposition at 500 uM after 10 mins of UV-illumination. Format: physicochemical.
Series [11] has as its system Rhodobacter capsulatus. As to the kind of experiment: Inhibition of Rhodobacter capsulatus NADH-ubiquinone oxidoreductase using Q0 as substrate.
Series [12] concerns Rhodobacter capsulatus. As to the kind of experiment: Inhibition of Rhodobacter capsulatus NADH-ubiquinone oxidoreductase using Q1 as substrate.
The test system of series [13] is Rhodobacter capsulatus. As to the kind of experiment: Inhibition of Rhodobacter capsulatus NADH-ubiquinone oxidoreductase using AzQ1 as substrate.
Series [14] has as its system Rhodobacter capsulatus. As to the kind of experiment: Inhibition of Rhodobacter capsulatus NADH-ubiquinone oxidoreductase using DAzB as substrate.
In series [15] the test system is Rhodobacter capsulatus. As to the kind of experiment: Inhibition of Rhodobacter capsulatus NADH-ubiquinone oxidoreductase using AzQ0 as substrate.
Series [16] has as its system Rhodobacter capsulatus. As to the kind of experiment: Inhibition of Rhodobacter capsulatus NADH-ubiquinone oxidoreductase using DMB as substrate.
Series [17] has as its system Rhodobacter capsulatus. As to the kind of experiment: Activity of Rhodobacter capsulatus NADH-ubiquinone oxidoreductase at 50 uM post UV-illuminated compound.
Series [18] has as its system Rhodobacter capsulatus. As to the kind of experiment: Inhibition of NADH:Q1 reductase activity of Rhodobacter capsulatus NADH-ubiquinone oxidoreductase at 20 uM. The conditions noted are these: TDE = time-dependent effect. A digest of the protocol: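 Membranes in Buffer A (50 mM Bis–Tris propane pH 6.8, 20 mM KCl, 10 mM MgCl2) at 1 mg/mL protein, preincubated 5 min dark with ~20 µM azidoquinone, UV-illuminated up to 10 min at 7 cm, 4 °C. NADH:Q1 reductase then read at 340 nm, 25 °C, pH 8.0 Tris–Cl with 5 mM KCN, 100 µM Q1, 150 µM NADH.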

Series [19] concerns Rhodobacter capsulatus. As to the kind of experiment: Inhibition of NADH:ferricyanide reductase activity of Rhodobacter capsulatus NADH-ubiquinone oxidoreductase at 20 uM after 20 mins of UV-illumination.
For series [20], the system named is Rhodobacter capsulatus. As to the kind of experiment: Inhibition of NADH:Q1 reductase activity of Rhodobacter capsulatus NADH-ubiquinone oxidoreductase at 20 uM after 5 mins of UV-illumination. A digest of the protocol: (§3)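 R. capsulatus membranes, 1 mg/mL protein in Bis–Tris propane buffer pH 6.8, preincubated 5 min in the dark with about 20 µM azidoquinone. Then illuminated with mid-wavelength UV at 7 cm, 4 °C, in a quartz cuvette. Where stated, 5 µM NADH was added (with KCN) before illumination. NADH:Q1 reductase assayed straight after: 340 nm, 25 °C, Tris–Cl pH 8.0, 5 mM KCN, 100 µM Q1, 150 µM NADH, gramicidin.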

In series [21] the test system is Rhodobacter capsulatus. As to the kind of experiment: Inhibition of NADH:Q1 reductase activity of Rhodobacter capsulatus NADH-ubiquinone oxidoreductase at 20 uM after 5 mins of UV-illumination in presence of 5 uM NADH. The essentials:
as §3

In series [22] the test system is Bacillus subtilis. As to the kind of experiment: Inhibition of Bacillus subtilis Succinate-ubiquinone oxidoreductase using Q1 as substrate. A digest of the protocol: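 Purified B. subtilis Complex II (from a strain overproducing it, solubilised in dodecylmaltoside), 5 µM, in 50 mM potassium phosphate, 1 mM EDTA, pH 7.4. Illuminated on ice with mid-wavelength UV at 7 cm, with 10–75 µM azidoquinone. Samples held dark on ice, then assayed within 1 h: succinate:Q1 reductase, read as DCPIP reduction at 600 nm, room temperature.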

Calls of active or inactive are those of the source. No cut-off for these calls is given here.

For `COC1=C(OC)C(=O)C(C)=CC1=O`, the inhibition entry in [1] was “inactive”. Also, the results for the Vmax (microM/min/mg) in series [2] and in series [4] were 684 and 2.19, respectively. In addition, in series [3], the Imax is 88%. Besides, the Km in [5] worked out at 75 µM. For the same molecule, the Vmax in series [5] came to 0.37 µmol/min/mg.
Take `COC1=C(OC)C(=O)C(N=[N+]=[N-])=C(C)C1=O`: the inhibition was 20% in [6] and “tde” in [7]. For the same molecule, the inhibition result in series [1] is “inactive”. Besides, the figures for the Vmax (microM/min/mg) in series [2] and in series [4] were 724 and 3.72, respectively. Moreover, the Imax in series [8] amounted to 89%. Moreover, in series [9], the inhibition entry is “Active”. Besides, the Km in series [5] stood at 52 µM. The maximal velocity (Vmax) in series [5] worked out at 0.58 µmol/min/mg. Also, the Stability result in series [10] is recorded as “Stable”.
On to `CC1=CC(=O)C=C(C)C1=O`, for which the inhibition result in series [1] is “inactive”. Besides, in series [2], the Vmax (microM/min/mg) turned out to be 546. Moreover, the Vmax (microM/min/mg) in series [4] was 3.99. Further, in series [5], the Km was 100 µM and the Vmax is 0.35 µmol/min/mg.
For the molecule `C=C(C)[C@H]1Cc2c(ccc3c2O[C@@H]2COc4cc(OC)c(OC)cc4[C@@H]2C3=O)O1`, the Imax came to 48% in series [11]; 68% in series [12]; 79% in series [13]; 53% in series [14]; 53% in [15]; 63% in series [16].
For the molecule `C/C=C(\C)[C@H](O)[C@H](C)/C=C(C)/C=C/C/C(C)=C/Cc1nc(OC)c(OC)c(O)c1C`, the Imax in series [11] was determined as 68%; in [12], 73%; in [13], 79%; in series [14] it was 71%; in series [15] it was 68%; in [16], 75%.
Turning to `CC1=CC(=O)C(N=[N+]=[N-])=C(C)C1=O`, the inhibition entry in series [1] and in series [17] was “inactive” in each case. Further, the Vmax (microM/min/mg) came to 464 in series [2] and 4.72 in series [4]. For the same molecule, the Km in series [5] is 86 µM. In addition, the Vmax in series [5] came to 0.59 µmol/min/mg. The Stability entry in [10] was “Unstable”.
For the molecule `COC1=C(OC)C(=O)C(CCCCCN=[N+]=[N-])=C(C)C1=O`, the inhibition was 20% in [6] and “tde” in [18]. The inhibition entry in series [1] and in [19] was “inactive” each time. In addition, in [4], the Vmax (microM/min/mg) was determined as 2.57. Further, the Km in series [5] worked out at 21 µM. The Vmax in series [5] was 0.35 µmol/min/mg.
As to `[N-]=[N+]=NC1=CC(=O)C=CC1=O`, the inhibition entry in series [20] and in [21] was “Active” throughout.
As to `COC1=C(OC)C(=O)C(CC=C(C)C)=C(C)C1=O`, the inhibition result in series [1] is “inactive”. The molecule further registered an Imax in [22] of 90%. Besides, the Vmax (microM/min/mg) in series [2] was below 10. Further, the Vmax (microM/min/mg) in series [4] was 2.52. Also, in [5], the Michaelis-Menten constant (Km) amounted to 23 µM and the Vmax is 0.67 µmol/min/mg.

The term inhibition denotes the relative decrease from the control value, in per cent. Usually Km stands for the concentration of substrate that gives half-maximal velocity. Broadly, the Vmax is the top rate of the reaction or transport when substrate is in excess.
